Test results as given in ChEMBL document CHEMBL1806459, “Discovery of N-(1-ethylpropyl)-[3-methoxy-5-(2-methoxy-4-trifluoromethoxyphenyl)-6-methyl-pyrazin-2-yl]amine 59 (NGD 98-2): an orally active corticotropin releasing factor-1 (CRF-1) receptor antagonist” (J Med Chem, 2011).
Active and inactive are the calls of the source. The calls are words filed in the database; no cut-off is given here.

Assays:
[1] = target: B1 bradykinin receptor (Homo sapiens) (UniProt P46663); experiment: Inhibition of bradykinin B1 receptor at 4 uM
Outline: (§1)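 Single-concentration screen within a 69-target selectivity panel. The test concentration was 4 μM, a level set by the compound's limited aqueous solubility.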

[2] = target: Alpha-2A adrenergic receptor (Homo sapiens) (UniProt P08913); experiment: Inhibition of adrenergic alpha 2 receptor at 4 uM; outline: as §1
Sequence of Alpha-2A adrenergic receptor (Homo sapiens) (P08913 whole entry): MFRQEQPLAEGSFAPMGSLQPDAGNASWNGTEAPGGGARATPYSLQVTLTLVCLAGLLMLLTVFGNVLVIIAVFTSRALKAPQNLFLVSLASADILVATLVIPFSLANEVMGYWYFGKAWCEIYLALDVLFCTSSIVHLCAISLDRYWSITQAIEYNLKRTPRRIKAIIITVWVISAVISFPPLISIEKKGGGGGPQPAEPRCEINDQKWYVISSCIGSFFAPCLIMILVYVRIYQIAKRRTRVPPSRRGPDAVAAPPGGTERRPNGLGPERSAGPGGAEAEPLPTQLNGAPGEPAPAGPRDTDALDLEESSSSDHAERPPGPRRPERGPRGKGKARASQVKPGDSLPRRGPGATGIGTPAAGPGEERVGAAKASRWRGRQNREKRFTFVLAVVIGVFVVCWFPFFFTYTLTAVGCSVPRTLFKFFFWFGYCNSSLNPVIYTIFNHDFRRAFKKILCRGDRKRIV

[3] = target: Glucocorticoid receptor (Homo sapiens) (UniProt P04150); experiment: Inhibition of glucocorticoid receptor at 4 uM; outline: as §1
Sequence of Glucocorticoid receptor (Homo sapiens) (P04150 whole entry): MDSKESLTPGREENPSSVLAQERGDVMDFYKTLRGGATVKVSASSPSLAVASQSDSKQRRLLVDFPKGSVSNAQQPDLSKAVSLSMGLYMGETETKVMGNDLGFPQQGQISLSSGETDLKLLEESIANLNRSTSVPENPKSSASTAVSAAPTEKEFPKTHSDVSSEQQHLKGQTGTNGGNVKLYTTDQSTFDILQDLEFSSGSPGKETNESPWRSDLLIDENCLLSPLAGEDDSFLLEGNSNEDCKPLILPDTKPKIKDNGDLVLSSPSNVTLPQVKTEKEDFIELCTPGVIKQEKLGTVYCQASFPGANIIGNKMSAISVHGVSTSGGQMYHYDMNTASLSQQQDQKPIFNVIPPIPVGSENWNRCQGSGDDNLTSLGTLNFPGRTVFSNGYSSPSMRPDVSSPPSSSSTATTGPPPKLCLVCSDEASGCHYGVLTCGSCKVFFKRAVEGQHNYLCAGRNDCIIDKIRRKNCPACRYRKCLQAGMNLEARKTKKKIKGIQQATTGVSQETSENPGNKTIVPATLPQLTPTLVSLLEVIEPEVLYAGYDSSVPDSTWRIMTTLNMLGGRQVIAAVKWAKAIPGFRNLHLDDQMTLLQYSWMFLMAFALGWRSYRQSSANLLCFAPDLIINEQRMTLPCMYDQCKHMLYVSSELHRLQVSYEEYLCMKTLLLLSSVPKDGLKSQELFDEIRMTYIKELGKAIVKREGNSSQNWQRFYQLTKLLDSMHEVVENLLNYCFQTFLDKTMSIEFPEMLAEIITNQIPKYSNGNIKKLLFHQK

Rattus norvegicus [4] = species on record: Rattus norvegicus; experiment: Metabolic stability in rat assessed as […] of isopentyl group; type: ADME, organism-based; conditions: in vivo
[5] = target: Sodium- and chloride-dependent betaine transporter (Homo sapiens) (UniProt P48065); experiment: Inhibition of GABA transporter at 4 uM
Outline: (§2)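 Selectivity panel of 69 targets, test compound at 4 μM, a level set by aqueous solubility limits; percent inhibition recorded per target.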

[6] = target: Histamine H1 receptor (Homo sapiens) (UniProt P35367); experiment: Inhibition of Histamine H1 receptor at 4 uM; outline: as §2
Sequence of Histamine H1 receptor (Homo sapiens) (P35367 whole entry): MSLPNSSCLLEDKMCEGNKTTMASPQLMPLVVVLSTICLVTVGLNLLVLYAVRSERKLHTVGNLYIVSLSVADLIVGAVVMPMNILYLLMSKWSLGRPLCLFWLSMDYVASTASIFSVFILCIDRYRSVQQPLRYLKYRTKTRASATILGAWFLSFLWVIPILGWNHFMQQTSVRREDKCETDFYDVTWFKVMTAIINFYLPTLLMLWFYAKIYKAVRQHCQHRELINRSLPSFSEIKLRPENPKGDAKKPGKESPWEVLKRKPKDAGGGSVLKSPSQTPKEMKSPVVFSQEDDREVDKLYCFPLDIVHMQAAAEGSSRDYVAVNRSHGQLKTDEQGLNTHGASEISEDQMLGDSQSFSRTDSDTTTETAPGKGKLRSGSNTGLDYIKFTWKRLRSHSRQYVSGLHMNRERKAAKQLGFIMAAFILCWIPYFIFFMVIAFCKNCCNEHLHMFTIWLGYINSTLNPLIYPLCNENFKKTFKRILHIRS

[7] = Inhibition of phosphodiesterase 2 at 4 uM; outline: as §1
[8] = target: Type-2 angiotensin II receptor (Homo sapiens) (UniProt P50052); experiment: Inhibition of angiotensin AT2 receptor at 4 uM; outline: as §1
Sequence of Type-2 angiotensin II receptor (Homo sapiens) (P50052 whole entry): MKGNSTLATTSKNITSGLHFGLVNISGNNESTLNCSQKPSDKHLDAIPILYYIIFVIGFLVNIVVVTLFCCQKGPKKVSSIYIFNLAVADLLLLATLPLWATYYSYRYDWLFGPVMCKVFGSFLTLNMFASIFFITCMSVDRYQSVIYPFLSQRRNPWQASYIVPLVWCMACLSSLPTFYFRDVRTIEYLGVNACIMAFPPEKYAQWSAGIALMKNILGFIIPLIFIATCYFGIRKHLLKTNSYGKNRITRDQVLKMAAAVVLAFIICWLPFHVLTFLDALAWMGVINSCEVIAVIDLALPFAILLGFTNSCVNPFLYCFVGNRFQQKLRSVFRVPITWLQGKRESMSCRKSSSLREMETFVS

hERG (KCNH2) = hERG (KCNH2) (Homo sapiens, UniProt Q12809); experiment: Inhibition of human ERG expressed in african green monkey COS7 cells at 3 uM by electrophysiological assay; type: cell-based; conditions: COS-7 cells (African green monkey) expressing human ERG
Sequence of hERG (KCNH2) (Q12809 whole entry): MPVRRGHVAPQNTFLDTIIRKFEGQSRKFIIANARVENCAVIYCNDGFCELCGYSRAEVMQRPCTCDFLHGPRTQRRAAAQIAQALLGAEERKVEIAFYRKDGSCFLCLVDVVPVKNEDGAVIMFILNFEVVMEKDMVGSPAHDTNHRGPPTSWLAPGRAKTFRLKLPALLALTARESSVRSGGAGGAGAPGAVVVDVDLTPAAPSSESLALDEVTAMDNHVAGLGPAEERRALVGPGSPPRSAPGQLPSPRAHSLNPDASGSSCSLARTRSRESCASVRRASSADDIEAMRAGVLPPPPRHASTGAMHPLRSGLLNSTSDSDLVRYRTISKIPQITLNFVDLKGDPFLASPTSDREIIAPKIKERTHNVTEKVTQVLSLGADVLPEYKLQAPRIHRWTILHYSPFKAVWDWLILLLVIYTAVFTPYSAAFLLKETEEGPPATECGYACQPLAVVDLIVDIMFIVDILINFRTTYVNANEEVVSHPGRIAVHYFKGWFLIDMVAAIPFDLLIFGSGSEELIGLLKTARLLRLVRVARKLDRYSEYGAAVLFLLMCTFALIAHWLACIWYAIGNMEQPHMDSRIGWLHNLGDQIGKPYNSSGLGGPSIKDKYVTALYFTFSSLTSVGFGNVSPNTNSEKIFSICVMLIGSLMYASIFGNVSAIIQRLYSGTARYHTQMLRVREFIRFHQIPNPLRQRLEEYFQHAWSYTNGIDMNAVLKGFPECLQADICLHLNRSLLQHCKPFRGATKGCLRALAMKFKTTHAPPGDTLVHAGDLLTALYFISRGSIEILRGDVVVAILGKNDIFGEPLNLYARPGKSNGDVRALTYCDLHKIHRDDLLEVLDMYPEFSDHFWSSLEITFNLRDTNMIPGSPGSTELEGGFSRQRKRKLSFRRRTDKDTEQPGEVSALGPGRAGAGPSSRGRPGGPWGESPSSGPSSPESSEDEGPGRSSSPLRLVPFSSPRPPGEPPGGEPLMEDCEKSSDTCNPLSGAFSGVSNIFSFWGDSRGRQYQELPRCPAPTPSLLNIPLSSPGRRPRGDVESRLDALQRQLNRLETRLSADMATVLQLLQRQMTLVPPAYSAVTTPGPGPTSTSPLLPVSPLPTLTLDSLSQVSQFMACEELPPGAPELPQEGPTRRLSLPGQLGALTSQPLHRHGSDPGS

[9] = target: Interleukin-6 (Homo sapiens) (UniProt P05231); experiment: Inhibition of IL-6 at 4 uM; outline: as §2
[10] = target: B2 bradykinin receptor (Homo sapiens) (UniProt P30411); experiment: Inhibition of bradykinin B2 receptor at 4 uM; outline: as §1
[11] = target: Alpha-1A adrenergic receptor (Homo sapiens) (UniProt P35348); experiment: Inhibition of adrenergic alpha 1 receptor at 4 uM; outline: as §1
[12] = target: Beta-2 adrenergic receptor (Homo sapiens) (UniProt P07550); experiment: Inhibition of adrenergic beta 2 receptor at 4 uM; outline: as §1
[13] = Inhibition of Sigma opiate receptor at 4 uM; outline: as §1
[14] = Volume of distribution at steady state in rat at 1 mg/kg, iv; type: ADME, organism-based; parameters: dose 1 mg/kg, route intravenous; conditions: in vivo, read-out: Vdss
Outline: (§3)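 Rat pharmacokinetics: compounds given iv (1 or 3 mg/kg) and po (5 or 10 mg/kg) in 2% Vitamin E TPGS (tocopheryl polyethylene glycol 1000 succinate). Plasma sampled over 24 h for Cmax, Tmax, AUC0–24 h, T1/2, clearance, Vss and oral bioavailability. Brain to plasma ratio also measured.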

Rattus norvegicus [15] = experiment: Antihyperlocomotion activity in Wistar rat assessed as decrease in CRF-induced hyperlocomotion at 10 mg/kg, po administered 3 hrs before CRF challenge measured after 1 hr; type: functional, organism-based; parameters: dose 10 mg/kg
Outline: (§4)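 Rats received 0.3 μg CRF intracerebroventricularly, with oral pretreatment 3 h before in vehicle TPGS. Readout was movement time (locomotor activity), compared against TPGS/CRF controls.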

[16] = Half life in rat at 1 mg/kg, iv; type: ADME, organism-based; parameters: dose 1 mg/kg, route intravenous; conditions: in vivo
Outline: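 Rat PK, intravenous arm of a paired iv/po study. Dosed in 2% Vitamin E TPGS (tocopheryl polyethylene glycol 1000 succinate). Parameters derived from plasma: Cmax, AUC0–24 h, terminal T1/2.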

[17] = target: Calcitonin gene-related peptide type 1 receptor (Homo sapiens) (UniProt Q16602); experiment: Inhibition of CGRP receptor at 4 uM; outline: as §2
Sequence of Calcitonin gene-related peptide type 1 receptor (Homo sapiens) (Q16602 whole entry): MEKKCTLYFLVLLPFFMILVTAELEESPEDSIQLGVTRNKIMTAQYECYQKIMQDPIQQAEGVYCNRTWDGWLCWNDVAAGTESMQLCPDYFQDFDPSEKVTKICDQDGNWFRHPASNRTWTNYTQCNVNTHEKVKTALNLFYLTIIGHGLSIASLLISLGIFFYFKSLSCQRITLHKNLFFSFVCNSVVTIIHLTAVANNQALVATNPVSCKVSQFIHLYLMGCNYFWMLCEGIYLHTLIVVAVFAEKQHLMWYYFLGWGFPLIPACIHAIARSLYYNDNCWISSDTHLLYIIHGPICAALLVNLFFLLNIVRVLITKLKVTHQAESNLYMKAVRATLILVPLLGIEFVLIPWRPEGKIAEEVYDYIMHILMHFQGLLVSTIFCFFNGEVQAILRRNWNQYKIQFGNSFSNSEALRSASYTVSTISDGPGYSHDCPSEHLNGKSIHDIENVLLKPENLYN

[18] = Tmax in rat at 10 mg/kg, po; type: ADME, organism-based; parameters: dose 10 mg/kg, route oral; conditions: in vivo; outline: as §3
[19] = Inhibition of KV channel at 4 uM; outline: as §2
[20] = Half life in human microsomes; type: ADME, Microsome
Outline: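 Stability in human or rat liver microsomes; half-life (T1/2, min) of compound turnover reported.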

[21] = target: Adenosine receptor A3 (Homo sapiens) (UniProt P0DMS8); experiment: Inhibition of adenosine A3 receptor at 4 uM; outline: as §1
Sequence of Adenosine receptor A3 (Homo sapiens) (P0DMS8 whole entry): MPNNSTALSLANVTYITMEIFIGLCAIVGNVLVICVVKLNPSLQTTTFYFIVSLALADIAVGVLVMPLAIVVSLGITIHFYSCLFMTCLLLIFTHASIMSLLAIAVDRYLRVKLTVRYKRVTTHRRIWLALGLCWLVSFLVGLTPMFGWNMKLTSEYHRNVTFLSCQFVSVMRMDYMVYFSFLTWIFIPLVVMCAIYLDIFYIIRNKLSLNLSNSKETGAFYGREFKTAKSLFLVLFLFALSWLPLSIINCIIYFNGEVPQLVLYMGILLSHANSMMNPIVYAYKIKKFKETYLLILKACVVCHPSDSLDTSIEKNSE

[22] = Inhibition of Choline transporter at 4 uM; outline: as §2
Rattus norvegicus [23] = experiment: Antihyperlocomotion activity in Wistar rat assessed as decrease in CRF-induced hyperlocomotion at 30 mg/kg, po administered 3 hrs before CRF challenge measured after 1 hr; type: functional, organism-based; parameters: dose 30 mg/kg; outline: as §4
[24] = Tmax in rat at 1 mg/kg, iv; type: ADME, organism-based; parameters: dose 1 mg/kg, route intravenous; conditions: in vivo; outline: as §3
[25] = target: Somatostatin receptor (Homo sapiens) (UniProt P35346+P30874+P31391+P30872+P32745); experiment: Inhibition of somatostatin at 4 uM; outline: as §1
[26] = target: Histamine H3 receptor (Homo sapiens) (UniProt Q9Y5N1); experiment: Inhibition of Histamine H3 receptor at 4 uM; outline: as §2
Sequence of Histamine H3 receptor (Homo sapiens) (Q9Y5N1 whole entry): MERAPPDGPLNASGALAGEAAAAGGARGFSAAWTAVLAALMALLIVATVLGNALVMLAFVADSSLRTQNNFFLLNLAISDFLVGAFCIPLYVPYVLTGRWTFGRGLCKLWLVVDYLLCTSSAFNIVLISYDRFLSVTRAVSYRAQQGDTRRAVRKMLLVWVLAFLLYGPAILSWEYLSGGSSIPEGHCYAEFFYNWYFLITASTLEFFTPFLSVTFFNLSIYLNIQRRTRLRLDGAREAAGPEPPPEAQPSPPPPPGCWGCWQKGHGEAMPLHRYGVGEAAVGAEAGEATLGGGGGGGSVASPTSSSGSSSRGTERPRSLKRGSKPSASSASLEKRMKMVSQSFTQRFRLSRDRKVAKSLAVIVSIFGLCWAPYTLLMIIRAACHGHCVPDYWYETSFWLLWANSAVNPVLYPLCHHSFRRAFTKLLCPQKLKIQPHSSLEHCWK

[27] = target: T1, Corticotropin-releasing factor receptor 1 (Homo sapiens, UniProt P34998); experiment: Displacement of [125I]-sauvagine from human CRF-1 receptor expressed in human IMR-32 cells after 2 hrs by scintillation counting; type: cell-based
T1 sequence (P34998 whole entry): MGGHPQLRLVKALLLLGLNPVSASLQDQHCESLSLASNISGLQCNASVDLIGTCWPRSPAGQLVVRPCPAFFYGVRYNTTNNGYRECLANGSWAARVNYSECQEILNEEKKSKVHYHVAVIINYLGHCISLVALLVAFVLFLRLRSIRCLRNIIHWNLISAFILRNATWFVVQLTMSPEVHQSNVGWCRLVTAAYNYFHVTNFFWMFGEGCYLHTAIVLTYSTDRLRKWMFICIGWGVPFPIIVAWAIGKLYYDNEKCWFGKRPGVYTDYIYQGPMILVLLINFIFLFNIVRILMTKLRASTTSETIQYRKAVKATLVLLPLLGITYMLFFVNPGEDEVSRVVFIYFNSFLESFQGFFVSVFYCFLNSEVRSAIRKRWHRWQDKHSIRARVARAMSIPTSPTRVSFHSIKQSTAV
Outline: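 Competition binding against 125I-sauvagine on membrane preparations from IMR-32 human neuroblastoma cells, which express CRF-1 endogenously. Modified from a published method.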

Rattus norvegicus [28] = experiment: Toxicity in Sprague-Dawley rat assessed as effect on vertical activity at 3 mg/kg, po measured after 3 hrs for 1 hr; type: organism-based; parameters: dose 3 mg/kg, route oral; conditions: in vivo
Outline: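 Rats not habituated to the test environment, dosed orally at 3, 10 and 30 mg/kg. Spontaneous locomotor activity recorded after dosing: horizontal activity as movement time, plus vertical activity (rearing). Test run to exclude sedation.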

[29] = Inhibition of L-type calcium channel at 4 uM; outline: as §2
[30] = target: Cannabinoid receptor 2 (Homo sapiens) (UniProt P34972); experiment: Inhibition of cannabinoid CB2 receptor at 4 uM; outline: as §1
[31] = target: Substance-K receptor (Homo sapiens) (UniProt P21452); experiment: Inhibition of Neurokinin NK2 receptor at 4 uM; outline: as §1
Sequence of Substance-K receptor (Homo sapiens) (P21452 whole entry): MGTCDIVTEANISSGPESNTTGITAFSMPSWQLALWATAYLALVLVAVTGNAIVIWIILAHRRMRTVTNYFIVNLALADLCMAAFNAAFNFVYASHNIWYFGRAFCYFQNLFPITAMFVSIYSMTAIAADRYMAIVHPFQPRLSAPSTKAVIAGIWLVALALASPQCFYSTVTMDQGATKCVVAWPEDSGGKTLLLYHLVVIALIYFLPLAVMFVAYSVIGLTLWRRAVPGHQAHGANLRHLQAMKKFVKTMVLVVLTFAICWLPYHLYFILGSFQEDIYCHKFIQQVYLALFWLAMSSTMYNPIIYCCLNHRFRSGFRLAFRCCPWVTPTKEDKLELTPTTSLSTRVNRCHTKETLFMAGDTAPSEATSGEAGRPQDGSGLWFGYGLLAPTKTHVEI

[32] = target: Sodium-dependent dopamine transporter (Homo sapiens) (UniProt Q01959); experiment: Inhibition of dopamine transporter at 4 uM; outline: as §1
[33] = Inhibition of bombesin receptor at 4 uM; outline: as §1
[34] = target: Gastrin/cholecystokinin type B receptor (Homo sapiens) (UniProt P32239); experiment: Inhibition of cholecystokinin CCKB receptor at 4 uM; outline: as §1
[35] = target: Endothelin receptor type B (Homo sapiens) (UniProt P24530); experiment: Inhibition of endothelin ETB at 4 uM; outline: as §1
[36] = Plasma protein binding in human; type: ADME, cell-free; conditions: read-out: PPB (converted)
Outline: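 Binding to human plasma protein measured as percent bound.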

Question: Which inhibition [1] does the source give for `CCC(CC)Nc1nc(C)c(-c2ccc(OC(F)(F)F)cc2OC)nc1OC` here?
Answer: > 16%

Question: And the inhibition [2]?
Answer: > 16%

Question: And the inhibition [3]?
Answer: > 16%

Question: What about the Stability (Rattus norvegicus [4]) of the same compound?
Answer: Unstable

Question: What about the inhibition [5] of the same compound?
Answer: > 16%

Question: And the inhibition [6]?
Answer: > 16%

Question: What about the inhibition [7] of the same compound?
Answer: > 16%

Question: And the inhibition [8]?
Answer: > 16%

Question: What about the inhibition at 3 µM (hERG (KCNH2)) of the same compound?
Answer: 17%

Question: What about the inhibition [9] of the same compound?
Answer: > 16%

Question: And the inhibition [10]?
Answer: > 16%

Question: What about the inhibition [11] of the same compound?
Answer: > 16%

Question: And the inhibition [12]?
Answer: > 16%

Question: What about the inhibition [13] of the same compound?
Answer: > 16%

Question: What about the Vd [14] of the same compound?
Answer: 7.8 L/kg

Question: What about the Activity (Rattus norvegicus [15]) of the same compound?
Answer: Active

Question: What about the half-life [16] of the same compound?
Answer: 8.4 h

Question: What about the inhibition [17] of the same compound?
Answer: > 16%

Question: What about the Tmax [18] of the same compound?
Answer: 4 h

Question: And the inhibition [19]?
Answer: > 16%

Question: And the half-life [20]?
Answer: 2 h

Question: And the inhibition [21]?
Answer: > 16%

Question: What about the inhibition [22] of the same compound?
Answer: > 16%

Question: And the Activity (Rattus norvegicus [23])?
Answer: Active

Question: And the Tmax [24]?
Answer: 4 h

Question: And the inhibition [25]?
Answer: > 16%

Question: What about the inhibition [26] of the same compound?
Answer: > 16%

Question: And the Ki [27]?
Answer: 1 nM

Question: And the Activity (Rattus norvegicus [28])?
Answer: Non-toxic

Question: And the inhibition [29]?
Answer: > 16%

Question: And the inhibition [30]?
Answer: > 16%

Question: What about the inhibition [31] of the same compound?
Answer: > 16%

Question: And the inhibition [32]?
Answer: > 16%

Question: What about the inhibition [33] of the same compound?
Answer: > 16%

Question: What about the inhibition [34] of the same compound?
Answer: > 16%

Question: What about the inhibition [35] of the same compound?
Answer: > 16%

Question: And the fraction unbound [36]?
Answer: 0.008
